Published values pooled from the literature.
Target: Serine/threonine-protein kinase 17B (STK17B, Homo sapiens, UniProt O94768)
Residues used in one study (O94768 1-372): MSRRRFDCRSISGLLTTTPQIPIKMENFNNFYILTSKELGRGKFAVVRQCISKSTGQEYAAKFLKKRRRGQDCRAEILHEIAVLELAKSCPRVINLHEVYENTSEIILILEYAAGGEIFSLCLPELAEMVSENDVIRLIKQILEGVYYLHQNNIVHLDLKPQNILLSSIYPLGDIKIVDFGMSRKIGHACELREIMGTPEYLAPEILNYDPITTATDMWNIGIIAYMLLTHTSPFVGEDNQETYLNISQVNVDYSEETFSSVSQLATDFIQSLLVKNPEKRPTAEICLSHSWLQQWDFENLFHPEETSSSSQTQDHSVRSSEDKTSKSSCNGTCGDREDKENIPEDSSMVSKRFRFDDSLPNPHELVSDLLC

| Compound | effect on | method | concentration | remaining binding [%] |
| --- | --- | --- | --- | --- |
| COc1ncc2cc3ccccc3nc2c1C#N | cell-free assay | competition with immobilised ligand | 5 µM | 100 |
| O=C(NCc1ncc(C(F)(F)F)cc1Cl)c1ccc2c(c1)C1(CCS(=O)(=O)CC1)[C@H](C1CC1)N2S(=O)(=O)c1ccc(F)cc1 | cell-free assay | competition with immobilised ligand | 1 µM | 85 |
| O=C(c1ccc(Nc2ncc(Cl)c(-c3cc4ccccc4s3)n2)cc1)N1CCC(N2CCCC2)CC1 | binding | competition with immobilised ligand | 1 µM | 0 |
| C[C@@H]1CN(c2cc(-c3n[nH]c4ccc(OC5(C)CC5)cc34)ncn2)C[C@H](C)O1 | cell-free assay | competition with immobilised ligand | 0.1 µM | 96 |
| C[C@@H]1CCN(c2nccc(-c3cnn4ncccc34)n2)C1 | binding | – | 1 µM | 100 |
| CNC(=O)[C@@H]1CC[C@@H](n2c(-c3ccc4cnccc4c3)nc3ccc(C(=O)NCc4cccc(C(N)=O)c4)cc32)C1 | binding | competition with immobilised ligand | 1 µM | 99 |
| N[C@H]1CCN(c2nccc(-c3cnn4ncccc34)n2)C1 | binding | – | 1 µM | 100 |
| Cc1noc([C@H]2C[C@@H](c3ccc(C(F)(F)F)cc3)CN(C(=O)N3CCS(=O)(=O)C3)C2)n1 | cell-free assay | competition with immobilised ligand | 1 µM | 100 |
| COc1ccnn2ncc(-c3ccnc(N(C)C)n3)c12 | binding | – | 1 µM | 100 |
| O=C(NCCCN1CCOCC1)c1ccc(Nc2nccc(-c3cc4ccccc4s3)n2)cc1 | binding | competition with immobilised ligand | 1 µM | 0 |
| CC1CCCN1c1nccc(-c2cnn3ncccc23)n1 (stereo not shown) | binding | – | 1 µM | 100 |
| Cc1c(C(=O)O)cc(-c2ccc(C3CCNCC3)cc2)c2ccc(-c3ccc(C(F)(F)F)cc3)cc12 | cell-free assay | competition with immobilised ligand | 1 µM | 100 |
| FC(F)(F)Oc1cccc(-c2cnc3ccc(-c4ccncc4)nn23)c1 | cell-free assay | competition with immobilised ligand | 5 µM | 85 |
| O=C(Nc1c[nH]nc1C(=O)NC1CCNCC1)c1cc(F)cc(F)c1 | binding | competition with immobilised ligand | 1 µM | 100 |
| c1cnn2ncc(-c3ccnc(N4CCC45COC5)n3)c2c1 | binding | – | 1 µM | 100 |
| CN([C@@H]1CCc2c(CC(=O)O)c3cc(S(C)(=O)=O)ccc3n2C1)S(=O)(=O)c1ccc(F)cc1 | cell-free assay | competition with immobilised ligand | 1 µM | 85 |
| CN(CCCC(F)(F)F)c1nccc(-c2cnn3ncccc23)n1 | binding | – | 1 µM | 100 |
| Nc1ncc2c(n1)-c1c([nH]c3ccc(C#CC4CC4)cc13)CCCC2 | binding | competition with immobilised ligand | 1 µM | 96 |
| Cc1cnn2ncc(-c3ccnc(N(C)C)n3)c2c1 | binding | – | 1 µM | 100 |
| COc1cnc(Nc2cccc(S(N)(=O)=O)c2)nc1N1CCN(c2ccccc2)C(=O)C1 | binding | competition with immobilised ligand | 1 µM | 89 |
| CCCCN(CCCC)C(=O)CN1C[C@H](c2cc(OC)c3c(c2)OCO3)[C@@H](C(=O)O)[C@@H]1CC(C)(C)CCC | cell-free assay | competition with immobilised ligand | 1 µM | 100 |
| O=C(NCCCN1CCOCC1)c1ccc(Nc2ncc(Cl)c(-c3ccc(Cl)s3)n2)cc1 | binding | competition with immobilised ligand | 1 µM | 0.45 |
